{"source": "ChEMBL document CHEMBL4014308", "about": "“Amphiphilic Tobramycin-Lysine Conjugates Sensitize Multidrug Resistant Gram-Negative Bacteria to Rifampicin and Minocycline” (J Med Chem, 2017)", "key": {"[1]": {"tested_on": "Pseudomonas aeruginosa", "assay": "Antibacterial activity against multidrug/extremely drug-resistant/colistin-susceptible Pseudomonas aeruginosa isolate P264-104354 after 18 hrs by microtiter dilution assay", "type": "functional", "conditions": "isolate P264-104354, 18 h", "method_in_brief": "(§1)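 Broth microdilution following CLSI guidelines. An overnight culture was adjusted to 0.5 McFarland in saline, then diluted 1:50 in Mueller-Hinton broth. This inoculum was added in equal volume to 2-fold serial dilutions of agent in MHB and incubated 18 h at 37 °C. MIC was the lowest concentration with no visible growth.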"}, "[2]": {"tested_on": "Acinetobacter baumannii", "assay": "Synergistic antibacterial activity against multidrug-resistant Acinetobacter baumannii 110193 after 18 hrs in presence of rifampicin by checkerboard assay", "type": "functional", "conditions": "Acinetobacter baumannii, 110193, 18 h", "method_in_brief": "(§2)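 Checkerboard in MHB with a 10 × 7 matrix: antibiotic serially diluted along one axis, adjuvant along the other. Inoculum was a 1:50 dilution of a 0.5 McFarland suspension, incubated 18 h at 37 °C and read on a plate reader. Each FIC is the concentration in a no-growth well divided by the MIC alone; FIC index is their sum, with ≤0.5 taken as synergy.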"}, "[3]": {"tested_on": "Acinetobacter baumannii", "assay": "Synergistic antibacterial activity against multidrug-resistant Acinetobacter baumannii 110193 after 18 hrs in presence of minocycline by checkerboard assay", "type": "functional", "conditions": "Acinetobacter baumannii, 110193, 18 h", "method_in_brief": "as §2"}, "[4]": {"tested_on": "Pseudomonas aeruginosa", "assay": "Potentiation of amikacin-induced antibacterial activity against Pseudomonas aeruginosa PAO1 at 4 ug/ml after 18 hrs by checkerboard assay", "type": "functional", "method_in_brief": "(§3)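 Checkerboard in Mueller-Hinton broth: antibiotic serially diluted along one axis and adjuvant along the other (10 × 7 matrix). Inoculum from a 0.5 McFarland saline suspension diluted 1:50 in MHB; 18 h at 37 °C, then plate read. MIC is the lowest concentration with no growth. FIC of each agent is its concentration in a no-growth well divided by its MIC alone; FIC index is the sum of both. FIC index ≤0.5 counts as synergy.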"}, "[5]": {"tested_on": "Pseudomonas aeruginosa", "assay": "Potentiation of minocycline-induced antibacterial activity against multidrug/extremely drug-resistant/colistin-susceptible Pseudomonas aeruginosa isolate P259-96918 assessed as fold reduction in minocycline MIC at 4 ug/ml after 18 hrs by checkerboard assay relative to control", "type": "functional", "method_in_brief": "(§4)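 Checkerboard in Mueller-Hinton broth, 10 × 7 matrix, with the adjuvant held at 4 µg/mL. Inoculum from a 0.5 McFarland suspension diluted 1:50; 18 h at 37 °C. Antibiotic MIC (lowest concentration with no growth) with adjuvant is compared with the antibiotic MIC alone, giving a fold reduction.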"}, "[6]": {"tested_on": "Pseudomonas aeruginosa", "assay": "Potentiation of minocycline-induced antibacterial activity against multidrug/extremely drug-resistant/colistin-susceptible Pseudomonas aeruginosa isolate 101885 at 4 ug/ml after 18 hrs by checkerboard assay", "type": "functional", "method_in_brief": "as §3"}, "[7]": {"tested_on": "Acinetobacter baumannii", "assay": "Antibacterial activity against multidrug-resistant Acinetobacter baumannii AB027 after 18 hrs by microtiter dilution assay", "type": "functional", "conditions": "AB027, 18 h", "method_in_brief": "as §1"}, "[8]": {"tested_on": "Pseudomonas aeruginosa", "assay": "Synergistic antibacterial activity against Pseudomonas aeruginosa PAO1 after 18 hrs in presence of amikacin by checkerboard assay", "type": "functional", "conditions": "PAO1, 18 h", "method_in_brief": "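Checkerboard in MHB: antibiotic diluted along one axis and adjuvant along the other (10 × 7 matrix). Inoculum was a 1:50 dilution in MHB of a 0.5 McFarland saline suspension; incubated 18 h at 37 °C. Each FIC = concentration in the no-growth well divided by the MIC alone; FIC index = sum of both FICs. ≤0.5 synergy, 0.5–4 no interaction, ≥4 antagonism.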"}, "[9]": {"tested_on": "Acinetobacter baumannii", "assay": "Synergistic antibacterial activity against multidrug-resistant Acinetobacter baumannii AB031 after 18 hrs in presence of rifampicin by checkerboard assay", "type": "functional", "conditions": "AB031, 18 h", "method_in_brief": "as §2"}, "[10]": {"tested_on": "Pseudomonas aeruginosa", "assay": "Antibacterial activity against multidrug/extremely drug-resistant/colistin-susceptible Pseudomonas aeruginosa isolate P262-101856 after 18 hrs by microtiter dilution assay", "type": "functional", "conditions": "isolate P262-101856, 18 h", "method_in_brief": "as §1"}, "[11]": {"tested_on": "Pseudomonas aeruginosa", "assay": "Bactericidal activity against Pseudomonas aeruginosa PAO1 at 4 times antibacterial MIC after 10 mins", "type": "functional", "method_in_brief": "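Time-kill with P. aeruginosa PAO1. A 0.5 McFarland suspension was diluted 1:50 in LB broth and exposed to agent in PBS (pH 7.2) at 1/2×, 1×, 2× or 4× MIC at 37 °C for 6 h. Samples at 0, 10, 30, 60, 90, 120, 240 and 360 min were serially diluted in PBS, plated on LB agar, and colonies counted after 20 h at 37 °C.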"}, "[12]": {"assay": "Toxicity in Galleria mellonella assessed as survival rate at 200 mg/kg for 4 days relative to control", "type": "organism-based", "conditions": "in vivo", "method_in_brief": "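Galleria mellonella larvae, about 250 mg each, were used within 7 days of delivery. Compound alone was injected at 100 and 200 mg/kg with no bacterial challenge, ten larvae per group. Larvae were kept at 37 °C and survival was scored over 96 h.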"}, "[13]": {"tested_on": "Pseudomonas aeruginosa", "assay": "Potentiation of rifampicin-induced antibacterial activity against multidrug/extremely drug-resistant/colistin-susceptible Pseudomonas aeruginosa isolate P262-101856 infected in Galleria mellonella assessed as mortality at 12.5 to 37.5 mg/kg after 24 hrs relative to control", "type": "functional", "method_in_brief": "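Galleria mellonella larvae (~250 mg, used within 7 days), 15 per group, injected with 10 µL XDR P262 at 1.0×10^3 CFU/mL in PBS. PBS vehicle control. Survival scored over 24 h at 37 °C.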"}, "[14]": {"tested_on": "Pseudomonas aeruginosa", "assay": "Potentiation of minocycline-induced antibacterial activity against multidrug/extremely drug-resistant/colistin-resistant Pseudomonas aeruginosa isolate 91433 assessed as fold reduction in minocycline MIC at 4 ug/ml after 18 hrs by checkerboard assay relative to control", "type": "functional", "method_in_brief": "as §4"}, "[15]": {"tested_on": "Enterobacter cloacae", "assay": "Antibacterial activity against multidrug-resistant Enterobacter cloacae 117029 after 18 hrs by microtiter dilution assay", "type": "functional", "conditions": "Enterobacter cloacae, 117029, 18 h", "method_in_brief": "as §1"}, "[16]": {"tested_on": "Escherichia coli", "assay": "Antibacterial activity against gentamicin/tobramycin/ciprofloxacin-resistant Escherichia coli isolate CANWARD-2011 97615 harboring AAC3-2A after 18 hrs by microtiter dilution assay", "type": "functional", "conditions": "isolate CANWARD-2011 97615, 18 h", "method_in_brief": "as §1"}, "[17]": {"tested_on": "Pseudomonas aeruginosa", "assay": "Potentiation of erythromycin-induced antibacterial activity against Pseudomonas aeruginosa PAO1 at 4 ug/ml after 18 hrs by checkerboard assay", "type": "functional", "method_in_brief": "as §3"}, "[18]": {"tested_on": "Pseudomonas aeruginosa", "assay": "Potentiation of rifampicin-induced bactericidal activity against Pseudomonas aeruginosa PAO1 at 0.125 times antibacterial MIC after 90 mins", "type": "functional", "method_in_brief": "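Combination time-kill in PAO1 (LB, 37 °C). Aliquots taken at 0–360 min, serially diluted in PBS, plated on LB agar, and CFU counted after 20 h at 37 °C.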"}, "[19]": {"tested_on": "Acinetobacter baumannii", "assay": "Potentiation of rifampicin-induced antibacterial activity against multidrug-resistant Acinetobacter baumannii AB027 at 4 ug/ml after 18 hrs by checkerboard assay", "type": "functional", "method_in_brief": "as §3"}, "[20]": {"tested_on": "Pseudomonas aeruginosa", "assay": "Antibacterial activity against multidrug/extremely drug-resistant/colistin-susceptible Pseudomonas aeruginosa isolate P259-96918 after 18 hrs by microtiter dilution assay", "type": "functional", "conditions": "isolate P259-96918, 18 h", "method_in_brief": "as §1"}, "[21]": {"tested_on": "Acinetobacter baumannii", "assay": "Potentiation of minocycline-induced antibacterial activity against multidrug-resistant Acinetobacter baumannii 110193 at 4 ug/ml after 18 hrs by checkerboard assay", "type": "functional", "method_in_brief": "as §3"}}, "note": "Activity calls are given as the source filed them. The calls are words filed in the database; no cut-off is given here.", "data": [{"smiles": "Cl.Cl.Cl.Cl.Cl.Cl.Cl.NCCCC[C@H](N)C(=O)N(CCCCCCCCCCCCO[C@@H]1[C@@H](O[C@H]2O[C@H](CO)[C@@H](O)[C@H](N)[C@H]2O)[C@H](N)C[C@H](N)[C@H]1O[C@H]1O[C@H](CN)[C@@H](O)C[C@H]1N)Cc1c2ccccc2c(Cl)c2ccccc12", "values": [{"measurement": "MIC", "setting": "[1]", "result": 32, "unit": "µg/mL"}, {"measurement": "MIC", "setting": "[2]", "result": 1, "unit": "µg/mL"}, {"measurement": "MIC", "setting": "[3]", "result": 2, "unit": "µg/mL"}, {"measurement": "fractional inhibitory concentration index (FICI)", "setting": "[4]", "result": 1.063}, {"measurement": "fold change (FC)", "setting": "[5]", "result": 64}, {"measurement": "fractional inhibitory concentration index (FICI)", "setting": "[6]", "result": 0.156}, {"measurement": "MIC", "setting": "[7]", "result": 128, "unit": "µg/mL"}, {"measurement": "MIC", "setting": "[8]", "result": 2, "unit": "µg/mL"}, {"measurement": "MIC", "setting": "[9]", "result": 1, "unit": "µg/mL"}, {"measurement": "MIC", "setting": "[10]", "result": 32, "unit": "µg/mL"}, {"measurement": "Activity", "setting": "[11]", "result": "Active"}, {"measurement": "survival at 96 h", "setting": "[12]", "result": 100, "unit": "%"}, {"measurement": "mortality", "setting": "[13]", "result": 100, "unit": "%"}, {"measurement": "fold change (FC)", "setting": "[14]", "result": 128}, {"measurement": "MIC", "setting": "[15]", "result": 256, "unit": "µg/mL"}, {"measurement": "MIC", "setting": "[16]", "result": 32, "unit": "µg/mL"}, {"measurement": "fractional inhibitory concentration index (FICI)", "setting": "[17]", "result": 0.156}, {"measurement": "Activity", "setting": "[18]", "result": "Active"}, {"measurement": "fractional inhibitory concentration index (FICI)", "setting": "[19]", "result": 0.079}, {"measurement": "MIC", "setting": "[20]", "result": 64, "unit": "µg/mL"}, {"measurement": "fractional inhibitory concentration index (FICI)", "setting": "[21]", "result": 0.63}]}]}
